According to ChEMBL document CHEMBL1124060, “2-Ethynylbenzenealkanamines. A new class of calcium entry blockers” (1988):

Legend:
Assay type in all cases: functional
Cavia porcellus [1] = species on record: Cavia porcellus; test: Concentration needed to elicit a 75% increase beyond control in coronary flow in ''Langendorff'', guinea pig heart (in vitro)
Procedure, shortened: (§1)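 Isolated Langendorff-perfused guinea pig hearts infused with a range of drug concentrations; force (g), rate (beats/min) and coronary flow (mL/min) recorded. A linear regression of percent-control flow gives C175, the micromolar concentration raising flow to 175% of control, reported only if within the tested range. Raw data analysed by paired t tests.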

Cavia porcellus [2] = species on record: Cavia porcellus; test: Concentration needed to achieve a 75% increase in coronary blood flow in 'Langendorff', guinea pig heart (in vitro negative inotropic activity); procedure, shortened: as §1
Cavia porcellus [3] = species on record: Cavia porcellus; test: Concentration needed to achieve a 75% increase in coronary blood flow in 'Langendorff', guinea pig heart (in vitro Negative inotropic potency); procedure, shortened: as §1
Rattus norvegicus [4] = test: Ability to lower blood pressure in the spontaneously hypertensive rat (SHR) at 3 mg/kg (p.o.); settings: route oral
Procedure, shortened: (§2)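 Spontaneously hypertensive rats dosed orally at the stated dose; read-out is the maximum fall in blood pressure (mmHg), with significance shown as P.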

Rattus norvegicus [5] = test: Ability to lower blood pressure in the spontaneously hypertensive rat (SHR) at 10 mg/kg (p.o.); settings: route oral; procedure, shortened: as §2
Rattus norvegicus [6] = test: Ability to lower blood pressure in the spontaneously hypertensive rat (SHR) at 30 mg/kg (p.o.); settings: route oral
Procedure, shortened: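 Spontaneously hypertensive rats were given a single oral dose of the compound. The read-out was the maximum fall in blood pressure, in mmHg, after that dose. A P value for significance was reported with each value.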

Oryctolagus cuniculus [7] = species on record: Oryctolagus cuniculus; test: In vitro inhibition of development of isometric tension, in response to KCl (60 uM) in rabbit aorta
Procedure, shortened: (§3)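 Test compounds at 10 μM; tension and calcium influx each expressed as % change from control, measured against KCl ([…]) or NE (10 μM) stimulus.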

Oryctolagus cuniculus [8] = species on record: Oryctolagus cuniculus; test: In vitro inhibition of development of isometric tension, in response to norepinephrine (NE, 10 uM) in rabbit aorta; procedure, shortened: as §3
Oryctolagus cuniculus [9] = species on record: Oryctolagus cuniculus; test: Inhibition of [Ca2+] influx in response to a stimulus of KCL ([…]); procedure, shortened: as §3
Oryctolagus cuniculus [10] = species on record: Oryctolagus cuniculus; test: Inhibition of [Ca2+] influx in response to a stimulus of norepinephrine (NE, 10 uM); procedure, shortened: as §3

Row | SMILES | C175 (Cavia porcellus [1]) | Contractile force, % of control (Cavia porcellus [2]) | P (Ei) (Cavia porcellus [3]) | Max fall in blood pressure (Rattus norvegicus [4]) | Max fall in blood pressure (Rattus norvegicus [5]) | Max fall in blood pressure (Rattus norvegicus [6]) | Change (Oryctolagus cuniculus [7]) | Change (Oryctolagus cuniculus [8]) | Change (Oryctolagus cuniculus [9]) | Change (Oryctolagus cuniculus [10]) | Control (Cavia porcellus [2])
1 | COc1cccc(CCN(C)C(C)Cc2cc(OC)ccc2C#Cc2ccccc2)c1 (configuration not stated) | 0.0035 µM | 95% | 0.21 | 67 mmHg |  |  |  |  |  |  | 
2 | COc1ccc(C#Cc2ccc(C#N)cc2)c(CC(C)N(C)CCc2ccc(OC)c(OC)c2)c1 (configuration not stated) | 0.45 µM | 75% | <0.05 |  | 27 mmHg |  |  |  |  |  | 
3 | COc1ccc(C#CCCc2ccccc2)c(CCCN(C)CCc2ccc(OC)c(OC)c2)c1 | 1.25 µM | 100% | >0.5 |  | 12 mmHg |  |  |  |  |  | 
4 | CCC#Cc1ccc(OC)cc1CCCN(C)CCc1ccc(OC)c(OC)c1 | 1 µM | 80% | <0.05 |  | 24 mmHg |  |  |  |  |  | 
5 | COc1ccc(C#Cc2ccccc2)c(CC(C)N(C)CCCCc2ccccc2)c1 (configuration not stated) | 2.75 µM | 90% | >0.05 |  |  | 74 mmHg |  |  |  |  | 
6 | COc1ccc(C#Cc2ccc(C(F)(F)F)cc2)c(CC(C)N(C)CCc2ccc(OC)c(OC)c2)c1 (configuration not stated) | 2 µM | 90% | >0.5 |  |  | 49 mmHg |  |  |  |  | 
7 | COc1ccc(C#Cc2ccccc2)c(CC(C)NCCc2ccc(Cl)cc2)c1 (configuration not stated) | >3 µM | >25% | <0.05 |  | 39 mmHg |  |  |  |  |  | 
8 | COc1ccc(C#Cc2ccccc2)c(CC(C)NCCc2cccc(Cl)c2Cl)c1 (configuration not stated) | 0.0048 µM | 83% | 0.031 | 45 mmHg |  |  |  |  |  |  | 
9 | COc1ccc(CCN(C)C(C)Cc2ccccc2C#Cc2ccccc2)cc1OC (configuration not stated) | 0.2 µM | 90% | >0.05 |  | 13 mmHg |  |  |  |  |  | 
10 | CCCCCCN(C)C(C)Cc1cc(OC)ccc1C#Cc1ccccc1 (configuration not stated) | >3 µM |  |  |  | 48 mmHg |  |  |  |  |  | 
11 | COc1ccc(C#Cc2ccc(SC)cc2)c(CC(C)N(C)CCc2ccc(OC)c(OC)c2)c1 (configuration not stated) | 0.55 µM | 80% | 0.5 |  |  | 45 mmHg |  |  |  |  | 
12 | COc1ccc(C#Cc2ccc(C(C)C)cc2)c(CC(C)N(C)CCc2ccc(OC)c(OC)c2)c1 (configuration not stated) | 4.04 µM | 34% | <0.001 | 13 mmHg |  |  |  |  |  |  | 
13 | COc1ccc(C#Cc2ccccc2)c(CC(C)N(C)CCc2ccccc2)c1 (configuration not stated) | 0.5 µM | 115% | >0.5 |  | 43 mmHg |  |  |  |  |  | 
14 | COc1ccc(C#Cc2ccc(Cl)cc2)c(CC(C)N(C)CCc2ccc(OC)c(OC)c2)c1 (configuration not stated) | 0.3 µM | 85% | >0.5 |  |  | 46 mmHg |  |  |  |  | 
15 | COc1ccc(C#Cc2ccccc2)c(CC(C)NCCc2ccc([N+](=O)[O-])cc2)c1 (configuration not stated) | >3 µM | >66% | <0.05 Ei |  |  | 66 mmHg |  |  |  |  | 
16 | COc1ccc(C#Cc2ccccc2)c(CC(C)N(C)Cc2ccc(OC)c(OC)c2)c1 (configuration not stated) | 3 µM | 50% | <0.05 |  | 20 mmHg |  |  |  |  |  | 
17 | COc1cccc(CC(C)NCCc2ccc(OC)c(OC)c2)c1 (configuration not stated) | >10 µM |  |  |  |  | 18 mmHg |  |  |  |  | 
18 | COc1ccc(C#Cc2ccccc2)c(CCCN(C)C)c1 | 0.3 µM | 110% | >0.5 |  |  | 22 mmHg |  |  |  |  | 
19 | COc1ccc(C#Cc2ccccc2)c(CC(C)N(C)CCc2cccc(Cl)c2)c1 (configuration not stated) | 0.005 µM | 95% | 0.53 | 64 mmHg |  |  |  |  |  |  | 
20 | COc1ccc(CCN(C)C(C)CCc2cc(F)ccc2C#Cc2ccccc2)cc1OC (configuration not stated) | 0.34 µM | 85% | 0.45 |  |  | 50 mmHg |  |  |  |  | 

Row | SMILES | C175 (Cavia porcellus [1]) | Contractile force, % of control (Cavia porcellus [2]) | P (Ei) (Cavia porcellus [3]) | Max fall in blood pressure (Rattus norvegicus [4]) | Max fall in blood pressure (Rattus norvegicus [5]) | Max fall in blood pressure (Rattus norvegicus [6]) | Change (Oryctolagus cuniculus [7]) | Change (Oryctolagus cuniculus [8]) | Change (Oryctolagus cuniculus [9]) | Change (Oryctolagus cuniculus [10]) | Control (Cavia porcellus [2])
21 | COc1ccc(C#Cc2ccccc2)c(CC(C)NCCc2cccc3ccccc23)c1 (configuration not stated) | 0.083 µM | 77% | 0.003 |  |  | 48 mmHg |  |  |  |  | 
22 | COc1cccc(CCNC(C)Cc2cc(OC)ccc2C#Cc2ccccc2)c1 (configuration not stated) | 0.004 µM | 115% | 0.019 |  | 56 mmHg |  |  |  |  |  | 
23 | COc1cc(CCN(C)C(C)Cc2cc(OC)ccc2C#Cc2ccccc2)cc(OC)c1 (configuration not stated) | 0.0025 µM | 100% | 0.5 | 66 mmHg |  |  | -68% | -22% | -41% | -10% | 
24 | COc1ccc(C#Cc2ccc(F)cc2)c(CC(C)N(C)CCc2ccc(OC)c(OC)c2)c1 (configuration not stated) | 0.0013 µM | 78% | 0.003 | 43 mmHg |  |  |  |  |  |  | 
25 | CCCCN(CCc1ccc(OC)c(OC)c1)C(C)Cc1cc(OC)ccc1C#Cc1ccccc1 (configuration not stated) | >3 µM |  |  |  |  | 49 mmHg |  |  |  |  | 
26 | COc1ccc(C#Cc2ccccc2)c(CC(C)N(C)CCCc2ccccc2)c1 (configuration not stated) | 2.5 µM | 95% | >0.5 |  |  | 52 mmHg |  |  |  |  | 
27 | COc1ccc(C#Cc2ccccc2)c(CC(C)N(C)CCc2cccc3ccccc23)c1 (configuration not stated) | 0.19 µM | 61% | 0.005 |  |  |  |  |  |  |  | 
28 | COc1cc(CCN(C)C(C)CCc2cc(OC)ccc2C#Cc2ccccc2)cc(OC)c1 (configuration not stated) | 0.095 µM | 105% | 0.15 |  |  | 42 mmHg |  |  |  |  | 
29 | COc1ccc(C#Cc2ccc(N(C)C)cc2)c(CC(C)N(C)CCc2ccc(OC)c(OC)c2)c1 (configuration not stated) | 0.035 µM | 115% | 0.009 | 69 mmHg |  |  |  |  |  |  | 
30 | COc1ccc(C#Cc2ccccc2)c(CC(C)NCCc2cccc(Cl)c2)c1 (configuration not stated) | 0.03 µM | 85% | 0.007 | 52 mmHg |  |  |  |  |  |  | 
31 | COc1ccc(C#Cc2ccccc2)c(CC(C)N(C)CCc2cccc(Cl)c2Cl)c1 (configuration not stated) | 0.015 µM | 58% | 0.007 | 111 mmHg |  |  |  |  |  |  | 
32 | COc1ccc(C#Cc2ccccc2)c(CCC(C)N(C)CCc2ccc(OC)c(OC)c2)c1 (configuration not stated) | 0.025 µM | 135% | 0.055 |  |  | 40 mmHg | -71% | -47% | -42% | -34% | 
33 | COc1ccc(C#Cc2ccccc2)c(CC(C)NCCc2ccc(Cl)c(Cl)c2)c1 (configuration not stated) | 0.006 µM | 115% | 0.205 | 43 mmHg |  |  | -20% | -5% | -21% | -23% | 
34 | COc1ccc(C#Cc2ccccc2)c(CC(C)NCCc2ccc(OC)c(OC)c2)c1 (configuration not stated) | 0.027 µM | 95% | >0.5 | 37 mmHg |  |  | -68% | -45% | -46% | -27% | 
35 | COc1ccc(C#Cc2ccccc2)c(CCC(C)NCCc2ccc(OC)c(OC)c2)c1 (configuration not stated) | 0.07 µM | 123% | 0.001 |  |  | 20 mmHg |  |  |  |  | 
36 | COc1cc(CCNC(C)CCc2cc(OC)ccc2C#Cc2ccccc2)cc(OC)c1 (configuration not stated) | 2.1 µM | 87% | 0.045 |  |  | 34 mmHg |  |  |  |  | 
37 | COc1ccc(C#Cc2ccccc2)c(CCN(C)C)c1 | 3 µM |  | >0.05 |  |  | 18 mmHg |  |  |  |  | 90%
38 | COc1ccc([C@@H]2Sc3ccccc3N(CCN(C)C)C(=O)[C@@H]2OC(C)=O)cc1 [DILTIAZEM] | 0.18 µM | 90% | >0.05 |  |  | 48 mmHg | -84% | -8% | -18% | -37% | 
39 | COC(=O)C1=C(C)NC(C)=C(C(=O)OC)C1c1ccccc1[N+](=O)[O-] [NIFEDIPINE] | 0.013 µM | 85% | 0.014 |  | 52 mmHg |  |  |  |  |  | 
40 | COc1ccc(CCN(C)CCCC(C#N)(c2ccc(OC)c(OC)c2)C(C)C)cc1OC (configuration not stated) [VERAPAMIL] | 0.1 µM | 35% | <0.001 |  |  | 67 mmHg | -89% | -18% | -30% | -22% | 
